Data: ChEMBL document CHEMBL1671674, “Induction of multidrug resistance mechanism in Escherichia coli biofilms by interplay between tetracycline and ampicillin resistance genes” (2009)
Converted amounts (≈) assume the structure as drawn. The source made the active and inactive calls. The rule behind the calls is not given here.

How the values were obtained:
Escherichia coli [1] = assay: Antibacterial activity against Escherichia coli OCL62 harboring plasmid pBR322 carrying blaTEM-1 and tetA(C) genes grown as planktonic cells after 24 hrs by broth microdilution method; conditions: OCL62, 24 h
Escherichia coli [2] = assay: Antibacterial activity against Escherichia coli MG1655 grown as biofilms assessed as inhibition of bacterial biofilms formation at 5 to 500 ug/ml; type: functional; conditions: K-12 substr. MG1655
Summary of the method: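 MG1655 biofilms grown in LB in PVC 96-well plates from early-stationary cultures diluted to OD600 0.1, static 24 h at 37°C. Antibiotic added unwashed as 10-fold dilutions (0.0000005–500 μg/ml) for another 24 h.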

Escherichia coli [3] = assay: Antibacterial activity against Escherichia coli OCL62 grown as planktonic cells after 24 hrs by agar dilution method; type: functional; conditions: OCL62, 24 h
Escherichia coli [4] = assay: Antibacterial activity against Escherichia coli MG1655 grown as biofilms harboring plasmid pBR322 carrying blaTEM-1 and tetA(C) genes assessed as reduction in bacterial biofilms formation; type: functional; conditions: K-12 substr. MG1655
Summary of the method: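 Biofilms grown in LB on PVC 96-well plates (inoculum OD600 0.1, 24 h, 37°C, static), then antibiotic added as 10-fold dilutions for 24 h. Eight replicates per condition, four independent experiments.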

Escherichia coli [5] = assay: Antibacterial activity against Escherichia coli MG1655 grown as planktonic cells after 24 hrs by agar dilution method; type: functional; conditions: K-12 substr. MG1655, 24 h
Escherichia coli [6] = assay: Antibacterial activity against Escherichia coli OCL62 grown as biofilms after 24 hrs by agar dilution method; type: functional; conditions: OCL62, 24 h
Summary of the method: (§1)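 Biofilm MIC: cultures diluted to OD600 0.1 in LB, grown in PVC 96-well plates 24 h at 37°C without shaking; antibiotic added directly without washing as 10-fold dilutions, then 24 h more.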

Escherichia coli [7] = assay: Antibacterial activity against Escherichia coli MG1655 grown as planktonic cells harboring plasmid pBR322 carrying blaTEM-1 and tetA(C) genes assessed as reduction in bacterial biofilms formation; type: functional; conditions: K-12 substr. MG1655
Escherichia coli [8] = assay: Antibacterial activity against Escherichia coli MG1655 harboring plasmid pBR322 carrying blaTEM-1 and tetA(C) genes grown as planktonic cells after 24 hrs by agar dilution method; conditions: K-12 substr. MG1655, 24 h
Escherichia coli [9] = assay: Antibacterial activity against Escherichia coli MG1655 grown as biofilms harboring plasmid pBR322 carrying blaTEM-1 and tetA(C) genes after 24 hrs by agar dilution method; type: functional
Summary of the method: as §1

Escherichia coli [10] = assay: Antibacterial activity against Escherichia coli MG1655 harboring grown as biofilms plasmid pBR322 carrying blaTEM-1 and tetA(C) genes assessed as decrease in bacterial biofilms formation at 5 ug/ml by GFP assay; type: functional; conditions: K-12 substr. MG1655
Escherichia coli [11] = assay: Antibacterial activity against Escherichia coli MG1655 grown as biofilms after 24 hrs by agar dilution method; type: functional; conditions: K-12 substr. MG1655, 24 h
Summary of the method: as §1

Escherichia coli [12] = assay: Antibacterial activity against Escherichia coli OCL62 grown as biofilms harboring plasmid pBR322 carrying blaTEM-1 and tetA(C) genes after 24 hrs by crystal violet staining method; conditions: OCL62, 24 h

Q: Which results are given for `CC1(C)S[C@@H]2[C@H](NC(=O)[C@H](N)c3ccccc3)C(=O)N2[C@H]1C(=O)O` [AMPICILLIN]?
A: MIC (Escherichia coli [1]): 5 µg/mL (≈ 14.3 µM); Activity (Escherichia coli [2]): Active; MIC (Escherichia coli [3]): 5 µg/mL (≈ 14.3 µM); inhibition (Escherichia coli [4]): Active; MIC (Escherichia coli [5]): 0.5 µg/mL (≈ 1.43 µM); MIC (Escherichia coli [6]): 5 µg/mL (≈ 14.3 µM); inhibition (Escherichia coli [7]): inactive; MIC (Escherichia coli [8]): 500 µg/mL (≈ 1430 µM); MIC (Escherichia coli [9]; K-12 substr. MG1655, 24 h): 5 µg/mL (≈ 14.3 µM); inhibition (Escherichia coli [10]): Active; MIC (Escherichia coli [11]): 5 µg/mL (≈ 14.3 µM); MIC (Escherichia coli [12]): 50 µg/mL (≈ 143 µM)

Q: `O=C(N[C@H](CO)[C@H](O)c1ccc([N+](=O)[O-])cc1)C(Cl)Cl` [CHLORAMPHENICOL] was tested. Which MIC (Escherichia coli [8]) did it give?
A: The MIC was 0.5 µg/mL (≈ 1.55 µM).

Q: What about the MIC (Escherichia coli [9]; K-12 substr. MG1655, 24 h) of the same molecule?
A: Its MIC is 5 µg/mL (≈ 15.5 µM).

Q: For `CC[C@H]1OC(=O)[C@H](C)[C@@H](O[C@H]2C[C@@](C)(OC)[C@@H](O)[C@H](C)O2)[C@H](C)[C@@H](O[C@@H]2O[C@H](C)C[C@H](N(C)C)[C@H]2O)[C@](C)(O)C[C@@H](C)C(=O)[C@H](C)[C@@H](O)[C@]1(C)O` [ERYTHROMYCIN], which MIC (Escherichia coli [8]) is on record?
A: The MIC was 0.5 µg/mL (≈ 0.681 µM).

Q: What about the MIC (Escherichia coli [9]; K-12 substr. MG1655, 24 h) of the same molecule?
A: The MIC was 5 µg/mL (≈ 6.81 µM).

Q: How did the MIC (Escherichia coli [9]; K-12 substr. MG1655, 24 h) turn out when `NC[C@H]1O[C@H](O[C@H]2[C@H](O)[C@@H](O[C@H]3O[C@H](CO)[C@@H](O)[C@H](N)[C@H]3O)[C@H](N)C[C@@H]2N)[C@H](O)[C@@H](O)[C@@H]1O` [KANAMYCIN] was run?
A: Its MIC is 0.5 µg/mL (≈ 1.03 µM).

Q: With `CC1(C)S[C@@H]2[C@H](NC(=O)Cc3ccccc3)C(=O)N2[C@H]1C(=O)O` [PENICILLIN G] as the molecule, how does the MIC (Escherichia coli [8]) read?
A: The MIC was 5 µg/mL (≈ 15 µM).

Q: What about the MIC (Escherichia coli [9]; K-12 substr. MG1655, 24 h) of the same molecule?
A: Its MIC is 0.5 µg/mL (≈ 1.5 µM).

Q: With `CN(C)[C@@H]1C(O)=C(C(N)=O)C(=O)[C@@]2(O)C(O)=C3C(=O)c4c(O)cccc4[C@@](C)(O)[C@H]3C[C@@H]12` [TETRACYCLINE] as the molecule, how does the Activity (Escherichia coli [2]) read?
A: The Activity was “Active”.

Q: What about the MIC (Escherichia coli [5]) of the same molecule?
A: Its MIC is 0.5 µg/mL (≈ 1.13 µM).

Q: What about the MIC (Escherichia coli [8]) of the same molecule?
A: The MIC was 500 µg/mL (≈ 1130 µM).

Q: What about the MIC (Escherichia coli [9]; K-12 substr. MG1655, 24 h) of the same molecule?
A: Its MIC is greater than 500 µg/mL.

Q: What about the inhibition (Escherichia coli [10]) of the same molecule?
A: The inhibition was “Active”.

Q: What about the MIC (Escherichia coli [11]) of the same molecule?
A: The MIC was 500 µg/mL (≈ 1130 µM).

Q: For GENTAMICIN, which MIC (Escherichia coli [9]; K-12 substr. MG1655) is on record?
A: The MIC was 0.005 µg/mL.
